Screens: PubChem BioAssay, several laboratories
Sampled rows, rich in hits. Any-hit rate of the full collection: about 1.8%.
iPSC survival up: enhancers of human iPSC single-cell survival. hiPSC single-cell survival, ATPlite luminescence; 100% = ROCK inhibitor wells, 0% = DMSO. survival enhancement, % at 20 µM. hit rate 0.044% among 360,000; in the data active = survival enhancement above about 18%;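 also: cells exposed to compounds for 16 hours before the ATP read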
Ecoli rRNA inh: inhibitors of bacterial rRNA selective over humanized ribosomes | E. coli WT GFP vs humanized-ribosome RFP mutants, fluorescence, 24 h; hits give low values; DMSO median 0, no signal -100 | GFP signal change (wild-type ribosome), % (concentration not given with the values) | hit rate 1.6% among 350,000 | AID 720706;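 active = significant combined selectivity score with lowered wild-type GFP, culture density cut under 30%, mutant RFP and density less affected; inactive = any of these conditions unmet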
DAGLB inh: diacylglycerol lipase beta (human) inhibition | inhibition, % at 5.17 µM | hit rate 0.059% among 340,000 | Q8NCG7 | HEK293T DAGLB membrane lysate, EnzChek fluorogenic substrate; in the data active = inhibition above about 34%
MT1-MMP act inh: blocks activation of human MT1-MMP; hit rate 0.061% among 360,000; GFP/RFP ratio change, % at 20 µM; HT1080 RFP-PRO-GFP cells, GFP/RFP ratio fluorescence, overnight; percent of plate control window, DMSO zero; P50281; AID 651647;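 active = GFP/RFP ratio change of at least 30% with cell ATP level not reduced by more than half and red fluorescence within 50% of control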
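Test system: HT1080 RFP-PRO-GFP cells; Benchmarks: DMSO and RFP-L50D-GFP cell wells; Timing: cells overnight before dosing, compound overnight, 37 °C, 5% CO2; Compound: one 20 µM compound dose with 1% DMSO; Read-out: GFP/RFP fluorescence ratio.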
SKN-1 block: C. elegans SKN-1 inhibition. inhibition, % at 21.8 µM. hit rate 0.49% among 360,000. C. elegans VP596 Pgst-4::GFP/RFP ratio, acrylamide-induced, 24 h;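 active = interference check ratio from 0.5 to 1.5 plus GFP to RFP signal ratio inhibition reaching or exceeding a fixed threshold, cut at about 30% in these data, passing the limit was not always enough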
Cneo AK release: causes C. neoformans cell lysis; adenylate kinase release luminescence, 4 h; normalised: neutral wells 0, clomiphene wells 100; lysis activity, % at 15 µM; hit rate 0.2% among 360,000;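 active = mean lysis activity across replicates of at least 80%, whatever share of replicates individually reach that level; inactive = mean lysis activity below 80%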
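Material: C. neoformans cells | Amount: Yeast cell density of 5 × 10^6 cells/mL | Medium: Fresh YPD growth medium | Dosing: Single dose | Times: Static 4 h at 37 °C with compound, 1 h detection | Detection: AK luminescence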
Each line names hits and unclear results; the compound was inactive in the other large screens.

COc1ccccc1Cc1c(-c2ccc(C)cc2)nc2c(C)cc(Br)cn12	none (no result: DAGLB inh)
O=C1/C(=C/c2ccccc2)CCCc2ccccc21	SKN-1 block 46.7 (no result: Ecoli rRNA inh, Cneo AK release)
Cc1ccc(/C=C2\CCC3=C2OC(N)=C(C#N)C3c2ccc(C)cc2)cc1 (stereo not drawn)	SKN-1 block 35 (no result: Ecoli rRNA inh)
CC12CC3CC(C)(C1)CC(C(=O)NC(=S)N1CCCCC1)(C3)C2	Cneo AK release 111.4
O=C(Nc1nnc([C@H]2C[C@H](O)[C@@H](CO)O2)s1)Nc1cccc(Cl)c1Cl	Ecoli rRNA inh -25.1 (no result: DAGLB inh)
CN1c2ccc(C3=CCCCC3)cc2[C@@H]2[C@@H](CCN2S(=O)(=O)c2ccccc2)[C@@H]1CO	none (no result: iPSC survival up, DAGLB inh, MT1-MMP act inh, SKN-1 block)
Cc1[nH]c2ccc(-c3n[nH]c(=S)n3C)cc2c1C	Ecoli rRNA inh -15.8
COc1ccc(-c2csc3ncn(-c4ccccc4)c(=O)c23)cc1OC	none (no result: Cneo AK release)
CO[C@@H]1CN(C)C(=O)c2ccc(NC(=O)C3CC3)cc2OC[C@@H](C)N(C(=O)c2ccccc2F)C[C@H]1C	none (no result: iPSC survival up, DAGLB inh, MT1-MMP act inh, SKN-1 block)
CCCN1C[C@H](C)[C@@H](OC)CN(C)C(=O)c2ccc(NC(=O)C3CCC3)cc2OC[C@@H]1C	none (no result: iPSC survival up, DAGLB inh, MT1-MMP act inh, SKN-1 block)
COc1ccc(NC(=O)Nc2ccc3c(c2)[C@@H]2C[C@@H](CC(=O)NCc4ccc5c(c4)OCO5)O[C@H](CO)[C@@H]2O3)cc1	none (no result: iPSC survival up, DAGLB inh, MT1-MMP act inh, SKN-1 block)
Cc1ccc(NC(=S)Nc2ccc3cn[nH]c3c2)cc1C	none (no result: Ecoli rRNA inh, Cneo AK release)
Cc1ccc(-c2cnc3c(c2)C(=O)N([C@@H](C)CO)C[C@H](C)[C@@H](CN(C)C(=O)c2cccc(F)c2)O3)cc1	none (no result: iPSC survival up, DAGLB inh, MT1-MMP act inh, SKN-1 block)
Cc1cc2cc(CNC(=S)Nc3ccc(OC(F)(F)F)cc3)ccc2n1C	SKN-1 block 57.5
C[C@@H]1CCCCO[C@H](CN(C)C(=O)CCC(F)(F)F)[C@H](C)CN([C@@H](C)CO)C(=O)c2cc(NS(=O)(=O)c3cccs3)ccc2O1	none (no result: iPSC survival up, DAGLB inh, MT1-MMP act inh, SKN-1 block)
CCCNC(=O)Nc1ccc2c(c1)C(=O)N(C)C[C@@H](OC)[C@@H](C)CN(C(=O)c1ccccc1F)[C@H](C)CO2	none (no result: iPSC survival up, DAGLB inh, MT1-MMP act inh, SKN-1 block, Cneo AK release)
O=[N+]([O-])c1ccc2c(c1)/C(=N\O)c1ccccc1-2	Ecoli rRNA inh -28
Cc1ccc(S(=O)(=O)N(C)C[C@@H]2OCCCC[C@@H](C)Oc3ccc(N(C)C)cc3C(=O)N([C@H](C)CO)C[C@H]2C)cc1	none (no result: iPSC survival up, DAGLB inh, MT1-MMP act inh, SKN-1 block)
O=C(Nc1nccs1)c1ccc(-c2ccc(F)cc2)o1	SKN-1 block 52 (no result: Cneo AK release)
